Results from ChEMBL document CHEMBL1125540, “Antiviral and antitumor structure-activity relationship studies on tetracyclic eudistomines” (1992).
Values after ≈ are worked out from the molar mass of the structure shown.

How the values were obtained:
Format in all cases: functional
HeLa [1] = experiment: Evaluation for antiviral activity against Coxsackie virus B4 in HeLa cell cultures (Concentration required to reduce virus-induced cytopathogenicity by 50%); details: Homo sapiens
Summary of the method: (§1)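 HeLa cultures were infected with respiratory syncytial, vesicular stomatitis, Coxsackie B4 or polio-1 virus. The antiviral end-point is 50% reduction of virus-induced cytopathogenicity. Cytotoxicity is the minimum concentration producing microscopically detectable alteration of normal cell morphology.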

HeLa [2] = experiment: Evaluation for antiviral activity against vesicular stomatitis virus in HeLa cell cultures (Concentration required to reduce virus-induced cytopathogenicity by 50%); details: Homo sapiens; summary of the method: as §1
HeLa [3] = experiment: Evaluation in HeLa cell cultures for cytotoxicity that is to cause microscopically detectable alteration of normal cell morphology; details: Homo sapiens; summary of the method: as §1
MDCK = experiment: Compound was evaluated in MDCK cell cultures for cytotoxicity that is to cause microscopically detectable alteration of normal cell morphology; details: Canis lupus familiaris
Summary of the method: (§2)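 Influenza A and B virus replication in MDCK cultures. Antiviral value is the concentration giving 50% reduction of virus-induced cytopathogenicity. Cytotoxicity is the concentration causing a microscopically detectable change in normal cell morphology.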

MT4 = experiment: Inhibitory effect on the proliferation of human T-lymphocyte (MT-4); details: read-out: ID50 (the source's name)
Summary of the method: (§3)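 Proliferation assay in murine leukemia L1210, human T-lymphoblast Molt-4F and human T-lymphocyte MT-4 cells. ID50 is the dose inhibiting tumor cell proliferation by 50%, expressed in μg/mL.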

MOLT-4F = experiment: Inhibitory effect on the proliferation of human T-lymphoblast cells (Molt-4F); details: read-out: ID50 (the source's name); summary of the method: as §3
[4] = Evaluation for antiviral activity against vesicular stomatitis virus in primary rabbit kidney cell cultures(PRK) (Concentration required to reduce virus-induced cytopathogenicity by 50%); details: Oryctolagus cuniculus
[5] = Evaluation in PRK cell cultures for cytotoxicity that is to cause microscopically detectable alteration of normal cell morphology; details: Oryctolagus cuniculus
[6] = Evaluation for antiviral activity against herpes simplex virus-1(F) in primary rabbit kidney cell cultures(PRK) (Concentration required to reduce virus-induced cytopathogenicity by 50%); details: Oryctolagus cuniculus
[7] = Evaluated for antiviral activity against herpes simplex virus-1(KOS) in primary rabbit kidney cell cultures(PRK) (Concentration required to reduce virus-induced cytopathogenicity by 50%); details: Oryctolagus cuniculus
[8] = Evaluation for antiviral activity against herpes simplex virus-1 (McIntyre) in primary rabbit kidney cell cultures(PRK) (Concentration required to reduce virus-induced cytopathogenicity by 50%); details: Oryctolagus cuniculus
[9] = Evaluation for antiviral activity against herpes simplex virus-1(TK-) (B2006) in primary rabbit kidney cell cultures(PRK) (Concentration required to reduce virus-induced cytopathogenicity by 50%); details: Oryctolagus cuniculus
[10] = Evaluation for antiviral activity against herpes simplex virus-2(196) in primary rabbit kidney cell cultures(PRK) (Concentration required to reduce virus-induced cytopathogenicity by 50%); details: Oryctolagus cuniculus
[11] = Evaluation for antiviral activity against herpes simplex virus-2(G) in primary rabbit kidney cell cultures(PRK) (Concentration required to reduce virus-induced cytopathogenicity by 50%); details: Oryctolagus cuniculus
[12] = Evaluation for antiviral activity against herpes simplex virus-2(Lyons) in primary rabbit kidney cell cultures(PRK) (Concentration required to reduce virus-induced cytopathogenicity by 50%); details: Oryctolagus cuniculus
Vero [13] = experiment: Evaluation for antiviral activity against reo virus-1 in Vero cell cultures (Concentration required to reduce virus-induced cytopathogenicity by 50%); details: Chlorocebus sabaeus
Summary of the method: (§4)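 Vero cultures were infected with parainfluenza-3, reovirus-1, Sindbis, Coxsackie B4 or Semliki forest virus. Values are concentrations giving 50% reduction of virus-induced cytopathogenicity, or a microscopically detectable alteration of normal cell morphology for cytotoxicity. Each is the average of two separate experiments.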

Vero [14] = experiment: Evaluation in Vero cell cultures for cytotoxicity that is to cause microscopically detectable alteration of normal cell morphology; details: Chlorocebus sabaeus; summary of the method: as §4
Vero [15] = experiment: Evaluation for antiviral activity against forest virus in Vero cell cultures (Concentration required to reduce virus-induced cytopathogenicity by 50%); details: Chlorocebus sabaeus; summary of the method: as §4
Vero [16] = experiment: Evaluation for antiviral activity against Sindbis virus in Vero cell cultures (Concentration required to reduce virus-induced cytopathogenicity by 50%); details: Chlorocebus sabaeus; summary of the method: as §4
Vero [17] = experiment: Evaluation for antiviral activity against parainfluenza-3 virus in Vero cell cultures (Concentration required to reduce virus-induced cytopathogenicity by 50%); details: Chlorocebus sabaeus; summary of the method: as §4
L1210 = experiment: Inhibitory effect on the proliferation of murine leukemia cells (L1210); details: Mus musculus, read-out: ID50 (the source's name); summary of the method: as §3
Influenza B virus = experiment: Concentration required to reduce influenza virus B (singapore) induced cytopathogenicity by 50%; summary of the method: as §2
Vero [18] = experiment: Evaluation for antiviral activity against Coxsackie virus B4 in Vero cell cultures (Concentration required to reduce virus-induced cytopathogenicity by 50%); details: Chlorocebus sabaeus; summary of the method: as §4
[19] = Evaluation for antiviral activity against vaccinia virus in primary rabbit kidney cell cultures(PRK) (Concentration required to reduce virus-induced cytopathogenicity by 50%); details: Oryctolagus cuniculus
Influenza A virus = experiment: Concentration required to reduce influenza virus A (ishikawa) induced cytopathogenicity by 50%; summary of the method: as §2
HeLa [20] = experiment: Evaluation for antiviral activity against polio virus-1 in HeLa cell cultures (Concentration required to reduce virus-induced cytopathogenicity by 50%); details: Homo sapiens; summary of the method: as §1
HeLa [21] = experiment: Compound was evaluated for antiviral activity against respiratory syncitial virus (long) in HeLa cell cultures (Concentration required to reduce virus-induced cytopathogenicity by 50%); details: Homo sapiens; summary of the method: as §1

SMILES	MIC (HeLa [1])	MIC (HeLa [2])	MCC (HeLa [3])	MCC (MDCK)	IC50 (MT4)	IC50 (MOLT-4F)	MIC [4]	MCC [5]	MIC [6]	MIC [7]	MIC [8]	MIC [9]	MIC [10]	MIC [11]	MIC [12]	MIC (Vero [13])	MCC (Vero [14])	MIC (Vero [15])	MIC (Vero [16])	MIC (Vero [17])	also measured
N[C@H]1CSCON2CCc3c([nH]c4ccccc34)[C@H]12	> 1 mg/L	> 1 mg/L	> 4 µg/mL	8 µg/mL	0.77 mg/L (≈ 2.8 µM)	0.6 mg/L (≈ 2.18 µM)	> 4 mg/L	10 µg/mL	2 mg/L (≈ 7.26 µM)	> 4 mg/L	> 4 mg/L	> 4 mg/L	2 mg/L (≈ 7.26 µM)	> 4 mg/L	2 mg/L (≈ 7.26 µM)	> 4 mg/L	> 10 µg/mL	> 4 mg/L	> 4 mg/L	> 4 mg/L	IC50 (L1210): 1.4 mg/L (≈ 5.08 µM); MIC (Influenza B virus): > 1.6 mg/L; MIC (Vero [18]): > 4 mg/L; MIC [19]: > 4 mg/L; MIC (Influenza A virus): > 1.6 mg/L; MIC (HeLa [20]): > 1 mg/L; MIC (HeLa [21]): > 1.6 mg/L
N[C@@H]1CSCON2CCc3c([nH]c4ccccc34)[C@@H]12	> 10 mg/L	> 10 mg/L	> 10 µg/mL	15 µg/mL	4.5 mg/L (≈ 16.3 µM)	5.14 mg/L (≈ 18.7 µM)	> 10 mg/L	40 µg/mL	> 10 mg/L	> 10 mg/L	> 10 mg/L	> 10 mg/L	> 10 mg/L	> 10 mg/L	> 10 mg/L	> 10 mg/L	40 µg/mL	> 10 mg/L	> 10 mg/L	> 10 mg/L	IC50 (L1210): 17.4 mg/L (≈ 63.2 µM); MIC (Influenza B virus): > 8 mg/L; MIC (Vero [18]): > 10 mg/L; MIC [19]: > 10 mg/L; MIC (Influenza A virus): > 8 mg/L; MIC (HeLa [20]): > 10 mg/L; MIC (HeLa [21]): > 8 mg/L
